Reference: paper PMC5473336 (Journal of medicinal chemistry, 2016)
Entries after “also recorded” stand apart in the source; their conditions may differ. Like-named read-outs stand apart in the source and are kept apart here.

Experiments:
RAD51 [1] = target: T1, RAD51 (Homo sapiens, UniProt Q06609); assay: Gel-based D-loop assay; format: biochemical
T1 sequence (Q06609 1-339): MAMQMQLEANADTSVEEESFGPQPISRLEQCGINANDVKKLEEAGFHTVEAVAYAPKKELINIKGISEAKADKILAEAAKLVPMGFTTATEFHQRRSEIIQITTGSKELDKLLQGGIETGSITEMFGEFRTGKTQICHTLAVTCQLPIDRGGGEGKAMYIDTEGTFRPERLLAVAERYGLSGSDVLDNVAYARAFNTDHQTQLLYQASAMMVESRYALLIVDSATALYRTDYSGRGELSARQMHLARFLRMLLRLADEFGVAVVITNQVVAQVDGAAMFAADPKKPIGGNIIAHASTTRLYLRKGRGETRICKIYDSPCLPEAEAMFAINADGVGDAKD

[2] = test system: U2OS, PC-3, and MCF-7 tumor cell lines; assay: Clonogenic survival assay after ionizing radiation; format: cell-based; conditions: compound given immediately after irradiation, for the duration of outgrowth
Method in brief: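 X-ray irradiation at 1.5 Gy/min of subconfluent flask cultures, then trypsinized and seeded at 1000–1500 cells/well in complete medium with 0.5% DMSO plus compound at the indicated dose. Grown 7–11 days until colonies reached at least 50 cells, then fixed and stained in 6% glutaraldehyde + 0.5% crystal violet. Colonies counted automatically. PC-3 kept in DMEM:F12 (1:1), 10% FCS, penicillin/streptomycin.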

293-DR-GFP cells [3] = assay: RAD51 cytological focus formation after irradiation; format: cell-based, human; conditions: IR-induced, 8 h time course
[4] = target: T2, S. cerevisiae Rad51 and Rad52 proteins (Saccharomyces cerevisiae, UniProt P25454); assay: Gel-based D-loop assay with yeast recombinase; format: biochemical; conditions: selectivity versus human RAD51
T2 sequence (P25454 1-400): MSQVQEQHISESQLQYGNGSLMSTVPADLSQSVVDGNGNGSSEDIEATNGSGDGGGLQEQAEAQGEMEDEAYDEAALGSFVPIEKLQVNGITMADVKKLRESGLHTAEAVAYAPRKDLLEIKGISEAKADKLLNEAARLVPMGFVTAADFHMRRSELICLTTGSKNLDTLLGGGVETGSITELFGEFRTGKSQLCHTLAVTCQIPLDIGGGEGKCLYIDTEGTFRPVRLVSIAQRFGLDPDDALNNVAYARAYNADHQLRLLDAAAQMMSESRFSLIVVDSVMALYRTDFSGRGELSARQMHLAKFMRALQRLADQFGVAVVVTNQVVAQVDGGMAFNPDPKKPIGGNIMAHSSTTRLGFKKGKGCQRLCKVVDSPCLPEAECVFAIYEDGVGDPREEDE

RAD51 [5] = target: T1, RAD51; assay: Fluorescence polarization-based RAD51-DNA binding assay; conditions: for ssDNA binding IC50: Stim: compound is a stimulator
293-SA-GFP cells [6] = assay: Single-strand annealing; format: cell-based, human; conditions: concentration range that inhibits HR, 24 h post-transfection
Method in brief: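 Cells electroporated in Opti-MEM with 37.5 μg/mL I-SceI plasmid (pCBASce) or empty pCAGGS vector at 325 V, 975 μF. Then seeded in complete DMEM + 0.5% DMSO with compound and grown out 24 h. Harvested into PBS with 1 μg/mL 7-AAD for flow cytometry, gating out dead/apoptotic cells by size, shape and 7-AAD. Read-out is the GFP-positive fraction of live cells; three replicates, standard error.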

E. coli RecA protein = E. coli RecA protein (Escherichia coli, UniProt P0A7G6); assay: Gel-based D-loop assay with bacterial recombinase; format: biochemical; conditions: selectivity versus human RAD51
Sequence of E. coli RecA protein (P0A7G6 whole entry): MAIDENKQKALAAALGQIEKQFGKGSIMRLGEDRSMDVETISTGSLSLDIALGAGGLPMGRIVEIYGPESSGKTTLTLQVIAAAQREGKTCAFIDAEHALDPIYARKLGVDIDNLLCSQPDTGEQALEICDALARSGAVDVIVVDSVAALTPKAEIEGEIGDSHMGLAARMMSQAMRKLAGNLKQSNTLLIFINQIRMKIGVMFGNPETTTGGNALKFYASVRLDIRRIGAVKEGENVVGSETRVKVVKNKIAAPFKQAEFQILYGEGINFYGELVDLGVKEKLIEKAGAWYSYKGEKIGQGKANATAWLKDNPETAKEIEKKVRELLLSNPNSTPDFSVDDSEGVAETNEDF

293-DR-GFP cells [7] = assay: DR-GFP assay of cellular HR activity; format: cell-based, human; conditions: 24 h, relative to 1 and 8
[8] = Stability on exposure to air; format: physicochemical; conditions: room temperature; oxidizes to compound 8
293-SA-GFP cells [9] = conditions: previously demonstrated; cited from earlier work

| Compound | D-loop inhibitory activity (in words) (RAD51 [1]) | influence on RAD51-ssDNA binding (in words) (RAD51 [5]) | ssDNA binding IC50 (RAD51 [5]) | other results |
| --- | --- | --- | --- | --- |
| c1ccc2c(c1)nc(-c1ccc(N3CCOCC3)cc1)c1cccn12 [Compound 9j, 4-(4-(Pyrrolo[1,2-a]quinoxalin-4-yl)phenyl)morpholine] | allow for D-loop inhibition | – | – | – |
| CCNc1ccc(-c2nc3ccccc3n3cccc23)cc1 [Compound 9h, N-Ethyl-4-(pyrrolo[1,2-a]quinoxalin-4-yl)aniline] | allow for D-loop inhibition | almost no impact | – | sensitization of cancer cells to radiation, clonogenic survival (in words) [2]: significantly sensitizes; appearance of RAD51 subnuclear foci in response to DNA damage (in words) (293-DR-GFP cells [3]): does not inhibit; inhibition of D-loop activity of Saccharomyces cerevisiae Rad51 (in words) [4]: no significant inhibition; effect on SSA activity (in words) (293-SA-GFP cells [6]): does not stimulate SSA; inhibition of D-loop activity of Escherichia coli RecA (in words) (E. coli RecA protein): no significant inhibition |
| Nc1ccc(-c2nc3ccccc3n3cccc23)cc1 [Compound 9g, 4-(Pyrrolo[1,2-a]quinoxalin-4-yl)aniline] | allow for D-loop inhibition | – | – | – |
| FC(F)(F)Oc1ccc(-c2nc3ccccc3n3cccc23)cc1 [Compound 9e, 4-(4-(Trifluoromethoxy)phenyl)pyrrolo[1,2-a]quinoxaline] | significantly decreased | – | Stim | – |
| COc1ccc2c(c1)nc(-c1ccc(O)cc1)c1cccn12 [Compound 12a, 4-(7-Methoxypyrrolo[1,2-a]quinoxalin-4-yl)phenol] | – | relatively strong ssDNA binding inhibition | – | – |
| Nc1cccc(-c2nc3ccccc3n3cccc23)c1 [Compound 9c, 3-(Pyrrolo[1,2-a]quinoxalin-4-yl)aniline] | decreased | – | – | – |
| O=[N+]([O-])c1ccc(-c2nc3ccccc3n3cccc23)cc1 [Compound 9f, 4-(4-Nitrophenyl)pyrrolo[1,2-a]quinoxaline] | significantly decreased | – | – | – |
| Oc1ccc(-c2nc3ccccc3n3cccc23)cc1 [Compound 9d, 4-(Pyrrolo[1,2-a]quinoxalin-4-yl)phenol] | significantly decreased | – | – | – |
| COc1ccc2c(c1)NC(c1ccc(N(C)C)cc1)c1cccn1-2 (racemic) [Compound 7, 4-(7-Methoxy-4,5-dihydropyrrolo[1,2-a][13]quinoxalin-4-yl)-N,N-dimethylaniline] | – | significant stimulatory activity | Stim | stability when exposed to air (in words) [8]: not stable; inhibitory activity in cell-based HR assay (in words) (293-DR-GFP cells [7]): comparable to that of 1 and 8; Emax (RAD51 [5]; read-out: ssDNA binding max effect, ↑ compound stimulates RAD51-ssDNA binding): 47 ± 33% |
| c1ccc2c(c1)nc(-c1ccc(N3CCCC3)cc1)c1cccn12 [Compound 9i, 4-(4-(Pyrrolidin-1-yl)phenyl)pyrrolo[1,2-a]quinoxaline] | significantly decreased | modest influence | Stim | – |
| CN(C)c1ccc(-c2nc3cc(OC(C)(C)C(N)=O)ccc3n3cccc23)cc1 [Compound 16, 2-((4-(4-(Dimethylamino)phenyl)pyrrolo[1,2-a]quinoxalin-7-yl)-oxy)-2-methylpropanamide] | – | stimulators | Stim | – |
| Nc1ccc(-c2nc3cc(OCCF)ccc3n3cccc23)cc1 [Compound 15b, 4-(7-(2-Fluoroethoxy)pyrrolo[1,2-a]quinoxalin-4-yl)aniline] | – | stimulators; also recorded: modest effects | Stim | – |
| O=C1C(Cl)=C(N2CCOCC2)C(=O)N1c1ccc(Cl)c(Cl)c1 [RI-1] | – | – | – | effect on SSA activity (in words) (293-SA-GFP cells [9]): elevated levels of SSA activity |
| CN(C)c1ccc(-c2nc3ccccc3n3cccc23)cc1 [Compound 9a, N,N-Dimethyl-4-(pyrrolo[1,2-a]quinoxalin-4-yl)aniline] | allow for D-loop inhibition | modest influence | Stim | – |
| O=[N+]([O-])c1cccc(-c2nc3ccccc3n3cccc23)c1 [Compound 9b, 4-(3-Nitrophenyl)pyrrolo[1,2-a]quinoxaline] | – | modest influence | – | – |
| COc1ccc2c(c1)nc(-c1ccc(N(C)C)cc1)c1cccn12 [Compound 8, 4-(7-Methoxypyrrolo[1,2-a]quinoxalin-4-yl)-N,N-dimethylaniline] | – | – | Stim | – |

Further lines, with some results ahead:

| D-loop inhibitory activity (in words) (RAD51 [1]) | influence on RAD51-ssDNA binding (in words) (RAD51 [5]) | ssDNA binding IC50 (RAD51 [5]) | Compound | other results |
| --- | --- | --- | --- | --- |
| moderate | – | – | c1cncc(-c2nc3ccccc3n3cccc23)c1 [Compound 11a, 4-(Pyridin-3-yl)pyrrolo[1,2-a]quinoxaline] | – |
| – | only weakly influenced | Stim | CN(C)c1ccc(-c2nc3cc(O)ccc3n3cccc23)cc1 [Compound 12g, 4-(4-(Dimethylamino)phenyl)pyrrolo[1,2-a]quinoxalin-7-ol] | inhibitory activity in cell-based HR assay (in words) (293-DR-GFP cells [7]): comparable or slightly less inhibitory activity |
| weak | modest influence | Stim | C1=C(c2nc3ccccc3n3cccc23)CCCC1 [Compound 11c, 4-(Cyclohex-1-en-1-yl)pyrrolo[1,2-a]quinoxaline] | – |
| nearly absent | – | Stim | CN(C)c1ccc(-c2nc3cc(F)ccc3n3cccc23)cc1 [Compound 12j, 4-(7-Fluoropyrrolo[1,2-a]quinoxalin-4-yl)-N,N-dimethylaniline] | – |
| – | stimulators | Stim | COc1ccc2c(c1)nc(-c1ccc([N+](=O)[O-])cc1)c1cccn12 [Compound 12b, 7-Methoxy-4-(4-nitrophenyl)pyrrolo[1,2-a]quinoxaline] | – |
| slight improvement | – | – | Oc1ccc2c(c1)nc(-c1cccnc1)c1cccn12 [Compound 13b, 4-(Pyridin-3-yl)pyrrolo[1,2-a]quinoxalin-7-ol] | – |
| – | modest effects | – | Nc1ccc(-c2nc3cc(O)ccc3n3cccc23)cc1 [Compound 12f, 4-(4-Aminophenyl)pyrrolo[1,2-a]quinoxalin-7-ol] | inhibitory activity in cell-based HR assay (in words) (293-DR-GFP cells [7]): comparable or slightly less inhibitory activity |
| weak | modest influence | Stim | c1ccc2c(-c3nc4ccccc4n4cccc34)cccc2c1 [Compound 11d, 4-(Naphthalen-1-yl)pyrrolo[1,2-a]quinoxaline] | – |
| – | stimulators | Stim | CCCOc1ccc2c(c1)nc(-c1ccc(N)cc1)c1cccn12 [Compound 15a, 4-(7-Propoxypyrrolo[1,2-a]quinoxalin-4-yl)aniline] | – |
| moderate | – | – | c1ccc2c(c1)nc(-c1ccncc1)c1cccn12 [Compound 11b, 4-(Pyridin-4-yl)pyrrolo[1,2-a]quinoxaline] | – |
| – | only weakly influenced | – | COc1ccc2c(c1)nc(-c1ccc(N)cc1)c1cccn12 [Compound 12c, 4-(7-Methoxypyrrolo[1,2-a]quinoxalin-4-yl)aniline] | – |
| slight improvement | – | – | COc1ccc2c(c1)nc(-c1cccnc1)c1cccn12 [Compound 13a, 7-Methoxy-4-(pyridin-3-yl)pyrrolo[1,2-a]quinoxaline] | – |
| nearly absent | – | Stim | CN(C)c1ccc(-c2nc3cc(F)c(F)cc3n3cccc23)cc1 [Compound 12m, 4-(7,8-Difluoropyrrolo[1,2-a]quinoxalin-4-yl)-N,N-dimethylaniline] | – |
